WT yeast gro inh: growth inhibition of WT strain, primary screen, mitochondrial fusion inhibitor project, WT and mutant strains, chemical genetic; inhibition, % at 10 µM; 190,000 tested, 2.1% active; mitochondrial fusion phenotypic screen; in the data active = inhibition above about 58%; tested in S. cerevisiae
DAT uptake mod: changed hDAT dopamine uptake under cocaine IC80, either direction, primary screen, cocaine antagonist project, cell-based, LLC-PK1 hDAT, [14C]-dopamine uptake, MLSMR; Sodium-dependent dopamine transporter (Homo sapiens), Q01959; LLC-PK1 hDAT cells, [14C]-dopamine uptake with cocaine IC80; actives deviate in either direction; B-score at 10 µM; 110,000 tested, 1.3% active; AID 449768, 2010;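 active = Z score or B-score, a plate-position-corrected score, falls beyond the plate's 99.7% confidence bounds, in either direction; inactive = both scores lie inside the 99.7% bounds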;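 also: scored against the spread of the other compound wells on the same plate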
Target sequence (Q01959 whole entry, looked up): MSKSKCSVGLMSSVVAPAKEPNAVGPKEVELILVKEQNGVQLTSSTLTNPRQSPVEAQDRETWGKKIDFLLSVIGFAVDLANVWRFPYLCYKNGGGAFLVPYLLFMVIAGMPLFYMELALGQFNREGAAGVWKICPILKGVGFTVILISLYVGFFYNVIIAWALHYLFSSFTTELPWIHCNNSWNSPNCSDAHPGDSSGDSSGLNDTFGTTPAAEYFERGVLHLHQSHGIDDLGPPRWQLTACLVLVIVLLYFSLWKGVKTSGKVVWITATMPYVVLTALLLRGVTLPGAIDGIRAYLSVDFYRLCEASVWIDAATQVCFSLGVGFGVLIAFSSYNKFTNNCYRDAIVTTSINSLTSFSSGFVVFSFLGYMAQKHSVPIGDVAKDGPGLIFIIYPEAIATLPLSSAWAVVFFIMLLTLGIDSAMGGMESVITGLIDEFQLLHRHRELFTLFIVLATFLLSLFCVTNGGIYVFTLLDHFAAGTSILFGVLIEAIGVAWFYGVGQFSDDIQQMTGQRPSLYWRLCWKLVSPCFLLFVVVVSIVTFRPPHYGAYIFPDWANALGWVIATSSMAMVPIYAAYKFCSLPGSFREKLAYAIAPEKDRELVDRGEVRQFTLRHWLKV
Yeast growth inh: growth inhibitors of yeast BB579 in restrictive medium, primary screen, yeast lifespan-shortening project, S. cerevisiae. OD615, 48 h. 140,000 tested, 0.51% active. AID 804, 2007. inhibition, % at 10 µM;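 active = inhibition above a set limit, 3 SD over the mean compound inhibition, cut at about 44% in these data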
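Assay system – yeast BB579 (DeaD) · Dosing – single compound dose of 10 µM, 0.25% DMSO final · Detection – OD615 turbidity measurement · Buffer or medium – CSMM-D restrictive synthetic medium containing dextrose (glucose) · Benchmarks – positive control amphotericin B 10 µg/mL · Incubation – 48 h exposure, 30 °C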
Measles CPE: compounds protecting cells from measles virus cytopathic effect, primary screen, measles RdRp inhibitor project, single point, MLSMR library, absorbance | 140,000 tested, 1.5% active | protection (pct of control), % at 4 µM | Measles virus-infected cells, CPE protection; in the data active = protection mostly above about 24%, no sharp cut-off; inactive = mostly below about 26%
RAM inhibit: inhibitors of the yeast RAM network, primary screen, dse1pr::URA3 reporter, 5-FOA selection; inhibition, % at 50 µM; S. cerevisiae dse1pr::URA3 reporter, 5-FOA growth OD615, 2 d; analog-sensitive cbk1-as2 kinase mutant strain; AID 868, 2007; 190,000 tested, 1.8% active;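 active = inhibition above a set limit, 3 SD over mean compound inhibition, cut at about 8.4% in these data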;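 also: 0% = DMSO-only wells with no growth and 100% = 10 µM 1-NA-PP1 full growth; inhibition rescues growth on 5-FOA so higher OD means more RAM inhibition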
Yeast life ext: compounds extending yeast replicative lifespan, primary screen, S. cerevisiae, OD615. 130,000 tested, 0.68% active. inhibition of the nicotinamide effect, % at 10 µM. AID 775, 2007. S. cerevisiae growth with nicotinamide; deaD strain in restrictive glucose medium;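 active = inhibition above a set limit, placed 3 SD over the median of all compounds, cut at about 26% in these data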;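 also: 0% = nicotinamide-treated wells and 100% = cells grown without nicotinamide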
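Test system: DeaD-strain S. cerevisiae / Buffer or medium: restrictive glucose medium / Also added: nicotinamide 1.5 mM / Doses: one concentration, 10 µM, DMSO 0.25% / Schedule: 48 h at 30 °C / Signal: OD615 measurement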
* hit, by the source's call; nt = no result shown. A selection: hits, their analogues and other compounds. The true share with any hit is near 6.1%.

SMILES	WT yeast gro inh	DAT uptake mod	Yeast growth inh	Measles CPE	RAM inhibit	Yeast life ext
COc1cc(CCCN2C(=O)C(=O)NC[C@@H]2C(C)O)cc(OC)c1OC (stereo partly specified)	nt	-0.38	nt	nt	nt	nt
COc1cc(NC(=O)c2ccc(NS(=O)(=O)c3c(C)noc3C)cc2)cc(OC)c1	-11.4	-1.15	-39.0	1.0	11.2*	-2.5
Cc1ccc(Oc2cc([N+](=O)[O-])cc3c2C(=O)Nc2ccccc2O3)cc1	63.9*	nt	-9.6	19.1	4.0	-5.3
CC(=O)N1CCc2cc(S(=O)(=O)NC(CC(C)C)C(=O)N3CCn4c3nc3ccccc34)ccc21 (stereo unspecified)	18.0	-0.624	-38.1	22.4	1.2	-4.8
CCCCCn1nc(-c2ccccc2)c2nc3ccccc3nc21	17.3	0.224	-50.2	8.6	6.6	-17.0
COc1ccc(Nc2nc(NC(C)(C)C)nc(N3CCCC3)n2)c(OC)c1	83.6*	1.84	-67.2	27.4	-0.5	-15.3
COc1cc2[nH]c(=O)n(CCC(=O)N3CCC(N4CCCCC4)CC3)c(=O)c2cc1OC	71.1*	-1.05	-60.7	14.2	0.4	-18.3
C=CCOC(=O)C(C#N)c1nc2ccccc2nc1N1CCN(c2ccccc2OC)CC1 (stereo unspecified)	13.7	-0.359	-42.9	5.9	2.3	-0.2
COc1ccc(-n2nc(N)c3c(=O)oc(N(C)C)nc32)cc1	-6.2	0.376	-16.6	3.9	2.7	-11.9
CCCCn1c(-c2csc(C(C)C)c2)n[nH]c1=S	65.1*	nt	5.0	16.2	-2.0	3.7
COc1cccc(NC(=O)C(c2ccccc2)N2CCCCC2)c1 (stereo unspecified)	3.4	nt	nt	nt	2.3	nt
Cc1ccc2cc3c(N)c(C(=O)Nc4c(C)[nH]c(=O)[nH]c4=O)sc3nc2c1	10.6	nt	-21.8	8.4	9.5*	2.4
CCC(=O)N[C@@H]1CC(C(C)(C)NC(=O)CC)CC=C1C (stereo partly specified)	3.7	-9.91*	3.9	13.0	1.9	0.0
CN(c1ccccc1)c1ccc(/C=C/[N+](=O)[O-])cc1	81.1	nt	99.6*	-0.3	6.3	-11.0
CC(C)c1ccc(-c2c(C#N)c(N)nc(SCC(=O)N3CCCCCC3)c2C#N)cc1	15.4	1.03	-56.6	13.1	4.6	-2.2
O=C1c2cccc3cccc(c23)C(=O)N1CCN1CCN(CC(O)COc2ccc3ccccc3c2)CC1 (stereo unspecified)	98.7	nt	-42.6	56.6*	8.2	0.1
COc1ccc(CNC(=O)CSc2ncn[nH]2)cc1	-6.4	-0.234	6.2	9.5	-0.8	-9.0
Cc1ccc(-n2c(C3CC3c3ccc(Cl)cc3)n[nH]c2=S)cc1 (stereo unspecified)	23.5	0.689	-23.6	3.3	3.4	-13.9
CCN(CC)C(=O)C1CCN(S(=O)(=O)c2ccc3oc4ccccc4c3c2)CC1	11.4	2.26*	-36.6	6.8	6.1	8.8
C[n+]1c2n(c3ccccc31)N=C(c1ccccc1)CS2	18.4	-1.53	-41.0	0.9	1.7	-13.4
CC(=O)Nc1nnc(C2=COCCO2)o1	-1.9	nt	nt	nt	2.2	nt
CN(Cc1ccc(Cl)s1)C(=O)CCl	-30.8	nt	nt	nt	1.4	nt
C=CCN1C(C(=O)c2ccccc2)=C(OC(=O)COc2ccccc2)c2ccccc2S1(=O)=O	50.2	nt	90.2*	1.5	5.7	-1.6
On1onc2c3cc(-c4ccccc4)nc3ccc21	80.6*	nt	6.6	11.1	-0.9	-4.8
CCC(=O)N(Cc1ccc(S(N)(=O)=O)cc1)C1CC(=O)N(c2ccccc2)C1=O (stereo unspecified)	-6.6	nt	nt	nt	2.2	nt
SMILES	WT yeast gro inh	DAT uptake mod	Yeast growth inh	Measles CPE	RAM inhibit	Yeast life ext
CCc1cccc(NC(=O)CCCCCC2NC(=O)NC2C)c1 (stereo unspecified)	7.8	nt	nt	nt	0.5	nt
COC(=O)Nc1ccccc1C(=O)N1CCCCC1	0.4	-2.74*	-23.4	3.7	0.8	-20.9
Cc1ccccc1NC1=C/C(=N\S(=O)(=O)c2cccs2)c2ccccc2C1=O	88.9*	-0.505	5.0	3.9	2.1	-2.0
CCCCc1ccc(NC(=S)NCc2ccccc2OC)cc1	64.8*	nt	nt	nt	0.7	nt
Cc1cccc(-c2cc3nc4c(c(N5CCOCC5)n3n2)CCCC4)c1	69.3*	0.786	-81.3	5.7	1.6	-19.3
CC(Nc1ccc2c(c1)OCCO2)C(=O)N1c2ccccc2CC1C (stereo unspecified)	17.1	nt	nt	nt	2.8	nt
C/C(=N\OC(=O)c1c(-c2ccccc2Cl)noc1C)c1nccs1	9.1	nt	nt	nt	0.6	nt
O=C(NCc1ccco1)C(c1ccco1)N(Cc1cccs1)C(=O)Cn1nnc2ccccc21 (stereo unspecified)	-6.8	1.11	-46.4	2.9	9.5*	nt
CCOc1ccc(NC(=O)CSc2nnc(-c3ccccn3)n2C)cc1	-2.5	0.698	1.8	54.5*	3.5	-28.9
Cc1cc(C)c(OCCCCNCc2ccccc2)c(Cl)c1	41.1	0.218	14.5	18.8	-0.9	-7.2
Cc1noc2ncnc(Oc3cc(Cl)ccc3Cl)c12	-1.1	nt	nt	nt	1.1	nt
COc1ccc(-c2cc(-c3cccs3)nc3sc(C#N)c(N)c23)cc1	6.0	nt	-13.5	22.0	4.8	-4.5
O=C(CCN1C(=O)C2C3C=CC(C3)C2C1=O)Nc1ccccc1 (stereo unspecified)	-3.7	nt	nt	nt	3.9	nt
CC1=Nn2c(nnc2-c2n[nH]c3c2CCC3)SC1	6.3	-8.04*	-62.7	31.8	-0.3	4.2
CCc1nc(SCC(=O)c2ccc3c(c2)OCCO3)c2ccccc2n1	47.6	nt	-68.6	9.4	1.7	147.2*
O=[N+]([O-])c1ccccc1-c1cc(-c2cc(Cl)ccc2O)n[nH]1	69.8	nt	95.9*	33.0	2.4	-7.2
CC(=O)Nc1c(C)ccc(CNC(=O)COc2cc(C)ccc2C)c1C	6.7	nt	-46.1	15.2	1.1	4.2
COc1ccccc1N(CC(O)COc1ccccc1)S(=O)(=O)c1ccccc1 (stereo unspecified)	3.2	nt	-44.2	12.7	5.0	8.8
Clc1ccc(CSc2ccc(-c3ccccn3)nn2)cc1	59.1	nt	nt	nt	0.9	nt
Nc1nc(SCC(=O)NC2CCCC2)[nH]c(=O)c1-c1ccccc1	1.8	-0.385	-57.0	16.3	1.6	-13.0
COc1cc2cc(CN(CCc3cccc(C)c3)C(=S)NCCCN3CCOCC3)c(=O)[nH]c2cc1OC	3.0	nt	nt	nt	-0.4	nt
